# Test system: Fibroblast
# Experiment: Multiplex assay against human fibroblast
# Assay type: toxicity, cell-based
# How it was run: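 Imaging took place on a CQ1 microscope at 37°C and 5% CO2 once compound had been added to live cells stained at seeding with Hoechst33342, BioTracker Green Microtubule Cytoskeleton Dye, MitoTracker Red and Annexin V Alexa Fluor 680. CellPathfinder machine-learning gating classed cells as Hoechst high-intensity objects or normal cells, classed normal cells as having healthy, pyknosed or fragmented nuclei, and classed pyknosed cells as mitotic or apoptotic. Tubulin, mitochondrial-mass and membrane-permeability phenotypes are per cents of the healthy-nucleus cells.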
# [1] = 12 h, 1 µM, compound concentration 1 uM, replicate 1
# [2] = 12 h, 1 µM, compound concentration 1 uM, replicate 2
# [3] = 12 h, 10 µM, compound concentration 10 uM, replicate 1
# [4] = 12 h, 10 µM, compound concentration 10 uM, replicate 2
# [5] = 24 h, 1 µM, compound concentration 1 uM, replicate 1
# [6] = 24 h, 1 µM, compound concentration 1 uM, replicate 2
# [7] = 24 h, 10 µM, compound concentration 10 uM, replicate 1
# [8] = 24 h, 10 µM, compound concentration 10 uM, replicate 2
# [9] = 48 h, 1 µM, compound concentration 1 uM, replicate 1
# [10] = 48 h, 1 µM, compound concentration 1 uM, replicate 2
# [11] = 48 h, 10 µM, compound concentration 10 uM, replicate 1
# [12] = 48 h, 10 µM, compound concentration 10 uM, replicate 2
compound,measurement,setting,value
C[C@H](NC(=O)CNC(=O)c1cccc(Cl)c1)c1ccccc1,Population Apoptotic (%),[1],50%
same,Population Fragmented Nuclei (%),[1],18%
same,Population Healthy Nuclei (%),[1],71%
same,Population Hoechst High Intensity Objects (%),[1],0%
same,Population Membrane Permeable-Phenotype (%),[1],0%
same,Population Mitochondria Different-Phenotype (%),[1],4%
same,Population Mitotic Cells (%),[1],50%
same,Population Normal (%),[1],100%
same,Population Pyknosed Nuclei (%),[1],10%
same,Population Tubulin-Different-Phenotype (%),[1],17%
same,Total Cell Count,[1],94
same,Population Apoptotic (%),[2],44%
same,Population Fragmented Nuclei (%),[2],28%
same,Population Healthy Nuclei (%),[2],53%
same,Population Hoechst High Intensity Objects (%),[2],3%
same,Population Membrane Permeable-Phenotype (%),[2],6%
same,Population Mitochondria Different-Phenotype (%),[2],2%
same,Population Mitotic Cells (%),[2],56%
same,Population Normal (%),[2],96%
same,Population Pyknosed Nuclei (%),[2],18%
same,Population Tubulin-Different-Phenotype (%),[2],41%
same,Total Cell Count,[2],140
same,Population Apoptotic (%),[3],48%
same,Population Fragmented Nuclei (%),[3],15%
same,Population Healthy Nuclei (%),[3],58%
same,Population Hoechst High Intensity Objects (%),[3],2%
same,Population Membrane Permeable-Phenotype (%),[3],0%
same,Population Mitochondria Different-Phenotype (%),[3],8%
same,Population Mitotic Cells (%),[3],51%
same,Population Normal (%),[3],97%
same,Population Pyknosed Nuclei (%),[3],26%
same,Population Tubulin-Different-Phenotype (%),[3],35%
same,Total Cell Count,[3],106
same,Population Apoptotic (%),[4],43%
same,Population Fragmented Nuclei (%),[4],31%
same,Population Healthy Nuclei (%),[4],43%
same,Population Hoechst High Intensity Objects (%),[4],1%
same,Population Membrane Permeable-Phenotype (%),[4],13%
same,Population Mitochondria Different-Phenotype (%),[4],3%
same,Population Mitotic Cells (%),[4],56%
same,Population Normal (%),[4],98%
same,Population Pyknosed Nuclei (%),[4],24%
same,Population Tubulin-Different-Phenotype (%),[4],54%
same,Total Cell Count,[4],124
same,Population Apoptotic (%),[5],43%
same,Population Fragmented Nuclei (%),[5],17%
same,Population Healthy Nuclei (%),[5],65%
same,Population Hoechst High Intensity Objects (%),[5],1%
same,Population Membrane Permeable-Phenotype (%),[5],1%
same,Population Mitochondria Different-Phenotype (%),[5],3%
same,Population Mitotic Cells (%),[5],56%
same,Population Normal (%),[5],98%
same,Population Pyknosed Nuclei (%),[5],17%
same,Population Tubulin-Different-Phenotype (%),[5],25%
same,Total Cell Count,[5],93
same,Population Apoptotic (%),[6],33%
same,Population Fragmented Nuclei (%),[6],30%
same,Population Healthy Nuclei (%),[6],50%
same,Population Hoechst High Intensity Objects (%),[6],3%
same,Population Membrane Permeable-Phenotype (%),[6],8%
same,Population Mitochondria Different-Phenotype (%),[6],4%
same,Population Mitotic Cells (%),[6],66%
same,Population Normal (%),[6],96%
same,Population Pyknosed Nuclei (%),[6],19%
same,Population Tubulin-Different-Phenotype (%),[6],42%
same,Total Cell Count,[6],145
same,Population Apoptotic (%),[7],52%
same,Population Fragmented Nuclei (%),[7],14%
same,Population Healthy Nuclei (%),[7],61%
same,Population Hoechst High Intensity Objects (%),[7],2%
same,Population Membrane Permeable-Phenotype (%),[7],1%
same,Population Mitochondria Different-Phenotype (%),[7],3%
same,Population Mitotic Cells (%),[7],48%
same,Population Normal (%),[7],97%
same,Population Pyknosed Nuclei (%),[7],24%
same,Population Tubulin-Different-Phenotype (%),[7],45%
same,Total Cell Count,[7],107
same,Population Apoptotic (%),[8],56%
same,Population Fragmented Nuclei (%),[8],33%
same,Population Healthy Nuclei (%),[8],45%
same,Population Hoechst High Intensity Objects (%),[8],5%
same,Population Membrane Permeable-Phenotype (%),[8],5%
same,Population Mitochondria Different-Phenotype (%),[8],7%
same,Population Mitotic Cells (%),[8],43%
same,Population Normal (%),[8],94%
same,Population Pyknosed Nuclei (%),[8],20%
same,Population Tubulin-Different-Phenotype (%),[8],64%
same,Total Cell Count,[8],118
same,Population Apoptotic (%),[9],33%
same,Population Fragmented Nuclei (%),[9],20%
same,Population Healthy Nuclei (%),[9],67%
same,Population Hoechst High Intensity Objects (%),[9],1%
same,Population Membrane Permeable-Phenotype (%),[9],0%
same,Population Mitochondria Different-Phenotype (%),[9],0%
same,Population Mitotic Cells (%),[9],66%
same,Population Normal (%),[9],98%
same,Population Pyknosed Nuclei (%),[9],12%
same,Population Tubulin-Different-Phenotype (%),[9],26%
same,Total Cell Count,[9],95
same,Population Apoptotic (%),[10],40%
same,Population Fragmented Nuclei (%),[10],29%
same,Population Healthy Nuclei (%),[10],52%
same,Population Hoechst High Intensity Objects (%),[10],3%
same,Population Membrane Permeable-Phenotype (%),[10],4%
same,Population Mitochondria Different-Phenotype (%),[10],2%
same,Population Mitotic Cells (%),[10],60%
same,Population Normal (%),[10],96%
same,Population Pyknosed Nuclei (%),[10],17%
same,Population Tubulin-Different-Phenotype (%),[10],44%
same,Total Cell Count,[10],147
same,Population Apoptotic (%),[11],68%
same,Population Fragmented Nuclei (%),[11],15%
same,Population Healthy Nuclei (%),[11],56%
same,Population Hoechst High Intensity Objects (%),[11],7%
same,Population Membrane Permeable-Phenotype (%),[11],1%
same,Population Mitochondria Different-Phenotype (%),[11],15%
same,Population Mitotic Cells (%),[11],31%
same,Population Normal (%),[11],92%
same,Population Pyknosed Nuclei (%),[11],27%
same,Population Tubulin-Different-Phenotype (%),[11],50%
same,Total Cell Count,[11],112
same,Population Apoptotic (%),[12],69%
same,Population Fragmented Nuclei (%),[12],38%
same,Population Healthy Nuclei (%),[12],50%
same,Population Hoechst High Intensity Objects (%),[12],4%
same,Population Membrane Permeable-Phenotype (%),[12],6%
same,Population Mitochondria Different-Phenotype (%),[12],5%
same,Population Mitotic Cells (%),[12],30%
same,Population Normal (%),[12],95%
same,Population Pyknosed Nuclei (%),[12],11%
same,Population Tubulin-Different-Phenotype (%),[12],67%
same,Total Cell Count,[12],121
